{"source": "paper PMC3157043", "about": "(Nuclear medicine and biology, 2011)", "key": {"A2A": {"system": "A2A", "settings": "cited from earlier work"}, "[1]": {"settings": "normal rats; cited from earlier work"}, "[2]": {"test": "In vivo biodistribution in normal rats", "design": "species or system rat", "outline": "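Non-lesioned male SD rats received ~11.1 MBq (300 µCi)/rat radiotracer i.v. in saline. They were killed by CO2 asphyxiation at 30 (n = 4), 60 (n = 4) or 120 min (n = 6). Brain, blood and other tissues were wet-weighed and gamma-counted, and uptake was expressed as %ID/g. Data are mean ± SEM, with means compared by 1-way ANOVA.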"}, "A2A receptor [3]": {"target": "T1, A2A receptor (Rattus norvegicus, UniProt P30543)", "T1 sequence (P30543 whole entry)": "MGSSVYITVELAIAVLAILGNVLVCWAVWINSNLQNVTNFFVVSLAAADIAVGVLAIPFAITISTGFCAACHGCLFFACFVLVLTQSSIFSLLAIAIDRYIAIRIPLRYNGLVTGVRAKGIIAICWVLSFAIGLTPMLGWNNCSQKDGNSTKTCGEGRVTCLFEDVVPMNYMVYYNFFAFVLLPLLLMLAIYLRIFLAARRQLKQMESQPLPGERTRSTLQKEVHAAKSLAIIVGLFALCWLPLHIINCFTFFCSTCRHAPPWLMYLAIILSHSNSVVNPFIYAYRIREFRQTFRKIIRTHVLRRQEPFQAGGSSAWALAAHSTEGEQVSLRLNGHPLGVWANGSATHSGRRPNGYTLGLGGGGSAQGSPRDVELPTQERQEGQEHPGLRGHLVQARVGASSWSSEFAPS", "test": "Ex vivo brain autoradiography / in vivo blocking", "settings": "30 min after i.v. injection of 12.9 MBq, 50 µm slices"}, "adenosine A2A": {"target": "adenosine A2A (Rattus norvegicus, UniProt P30543)", "sequence (P30543 whole entry)": "as above", "test": "In vitro autoradiography of rat brain slices", "type": "binding", "settings": "90 min incubation, 2.3 MBq tracer, phosphor imaging"}, "A2A receptor [4]": {"target": "T1, A2A receptor", "test": "PET kinetic experiment in normal rats", "type": "in vivo", "outline": "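Unlesioned male SD rats, age-matched to 13–14-week lesioned rats, were imaged on an Inveon microPET under isoflurane (2–3% v/v in O2). Each received […]/rat radiotracer i.v. in saline, followed by a 30 min list-mode emission scan. Caudate-putamen ROI mean pixel values were converted to counts/g/min (1 g/mL density) and divided by injected dose to give %ID/g, reported as mean ± SEM.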"}, "[5]": {"test": "In vitro metabolism in cryopreserved rat hepatocytes", "type": "in vitro ADME", "settings": "rat hepatocyte incubation"}, "A2A receptor [6]": {"target": "T1, A2A receptor", "test": "PET kinetic experiment in unilaterally 6-OHDA-lesioned rats", "type": "in vivo"}}, "data": [{"smiles": "Nc1nc2c(cnn2CCCc2ccc(OCCF)cc2)c2nc(-c3ccco3)nn12", "note": "[MRS5425, 7-(3-(4-(2-fluoroethoxy)phenyl)propyl)-2-(furan-2-yl)-7H-pyrazolo[4,3-e][1,2,4]triazolo[1,5-c]pyrimidin-5-amine]", "values": [{"measurement": "selectivity over A1 and A3", "setting": "A2A; A2A versus A1 and A3", "result": 1000, "unit": "fold"}, {"measurement": "Ki", "setting": "A2A; read-out: Ki for A2A", "result": 12.4, "unit": "nM"}]}, {"smiles": "[11CH3]Oc1ccc(CCCn2ncc3c2nc(N)n2nc(-c4ccco4)nc32)cc1", "note": "[[^11C]-SCH442416]", "values": [{"measurement": "time of maximum radioactivity accumulation in striatum", "setting": "[1]", "result": 5, "unit": "min"}, {"measurement": "time to reach 50% of peak striatal %ID/g", "setting": "[1]", "result": "≤ 25", "unit": "min"}, {"measurement": "time to reach lowest striatal %ID/g", "setting": "[1]", "result": "≤ 60", "unit": "min"}]}, {"smiles": "Nc1nc2c(cnn2CCCc2ccc(OCC[18F])cc2)c2nc(-c3ccco3)nn12", "note": "[[^18F]-MRS5425, 7-(3-(4-(2-[^18F]fluoroethoxy)phenyl)propyl)-2-(furan-2-yl)-7H-pyrazolo[4,3-e][1,2,4]triazolo[1,5-c]pyrimidin-5-amine]", "values": [{"measurement": "primary accumulation (tissues)", "setting": "[2]; 30, 60, 120 min biodistribution", "result": "intestine and urine"}, {"measurement": "uptake in striatum", "setting": "[2]; 30 min after i.v. injection, n = 4, mean ± SEM", "result": "0.25 ± 0.09", "unit": "%ID/g"}, {"measurement": "uptake in striatum", "setting": "[2]; 60 min after i.v. injection, n = 4, mean ± SEM", "result": "0.35 ± 0.10", "unit": "%ID/g"}, {"measurement": "uptake in striatum", "setting": "[2]; 120 min after i.v. injection, n = 6, mean ± SEM", "result": "0.13 ± 0.03", "unit": "%ID/g"}, {"measurement": "uptake in striatum compared to blood", "setting": "[2]; at 30 and 60 min", "result": "~ 2 fold"}, {"measurement": "ex vivo radioactivity binding in brain slices", "setting": "A2A receptor [3]", "result": "radioactivity binding in the striatal region bilaterally"}, {"measurement": "radioactivity binding on coronal brain slices", "setting": "adenosine A2A", "result": "radioactivity binding (dark area in Fig 1 b) in the caudate-putamen (striatum) nucleus bilaterally"}, {"measurement": "bone uptake in imaging studies", "setting": "A2A receptor [4]; PET imaging in rats, marker of defluorination", "result": "not observed"}, {"measurement": "plateau of striatal %ID/g held until", "setting": "A2A receptor [4]; normal rats", "result": 3.5, "unit": "min"}, {"measurement": "striatal uptake versus cortical and other regions", "setting": "A2A receptor [4]; normal rats, PET images", "result": "significantly higher uptake"}, {"measurement": "time of decline to 75% of peak %ID/g", "setting": "A2A receptor [4]; normal rats, striatum TAC", "result": "about 6 min"}, {"measurement": "time of maximum striatal ROI-derived %ID/g", "setting": "A2A receptor [4]; normal rats, striatum TAC", "result": 90, "unit": "s"}, {"measurement": "plateau maintained after maximum", "setting": "A2A receptor [4]; normal rats, striatum TAC, additional time after 90 sec", "result": 2, "unit": "min"}, {"measurement": "%ID/g values compared with [11C]-SCH442416 in monkeys", "setting": "A2A receptor [4]; rat striatum versus 0.035 %ID/mL in monkeys", "result": "~ 20 fold"}, {"measurement": "defluorination", "setting": "[5]", "result": "evidence for defluorination"}, {"measurement": "metabolite observed", "setting": "[5]; HPLC-MS, m/z +16, believed N-oxidation", "result": "a major fluorine-containing metabolite"}, {"measurement": "plateau of striatal %ID/g held until", "setting": "A2A receptor [6]; 6-OHDA rats", "result": 4.5, "unit": "min"}, {"measurement": "plateau maintained after peak", "setting": "A2A receptor [6]; 6-OHDA-lesioned rats, saline", "result": "about 3 min"}, {"measurement": "time of peak baseline striatal %ID/g", "setting": "A2A receptor [6]; 6-OHDA-lesioned rats, saline, both lesioned and intact sides", "result": 90, "unit": "s"}, {"measurement": "%ID/g in lesioned side compared to intact side", "setting": "A2A receptor [6]; saline baseline, after plateau to 30 min, p < 0.05", "result": "significantly higher"}]}]}
